# Source: PubChem
# HTRA1 inhibitor – inhibitors of human serine peptidase HTRA1; actives 0.5% (n = 340,000); recombinant HTRA1, FP-rhodamine activity-based probe, fluorescence polarization; Q92743; AID 504803; inhibition, % at 5.96 µM; in the data active = inhibition above about 36%
# rCAG binder – molecules binding r(CAG) RNA repeats; actives 1.3% (n = 370,000); inhibition, % at 3 µM; r(CAG) RNA repeat, TO-PRO-1 dye displacement fluorescence;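 active = inhibition above the plate cutoff, the mean of all test compounds on that plate plus 3 SD, cut at about 35% in these data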;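 also: higher means more dye released from RNA so lower well fluorescence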
# SIAE inh – blocks human sialic acid acetylesterase | SIAE FP-Rh probe binding, fluorescence polarization | inhibition, % at 9.66 µM | actives 0.69% (n = 370,000) | AID 1053197;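 active = inhibition above a cutoff: mean of compounds within the control limits plus 3 SD of those, cut at about 17% in these data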
# PRMT1 FP inh – blocks human protein arginine methyltransferase 1. Q99873. recombinant PRMT1, activity-based probe fluorescence polarization. inhibition, % at 2.79 µM. actives 1.3% (n = 370,000). AID 652257;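 active = inhibition above about 21% made by adding two undisclosed values, limit read from the data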
# Target sequence (Q99873 whole entry, looked up): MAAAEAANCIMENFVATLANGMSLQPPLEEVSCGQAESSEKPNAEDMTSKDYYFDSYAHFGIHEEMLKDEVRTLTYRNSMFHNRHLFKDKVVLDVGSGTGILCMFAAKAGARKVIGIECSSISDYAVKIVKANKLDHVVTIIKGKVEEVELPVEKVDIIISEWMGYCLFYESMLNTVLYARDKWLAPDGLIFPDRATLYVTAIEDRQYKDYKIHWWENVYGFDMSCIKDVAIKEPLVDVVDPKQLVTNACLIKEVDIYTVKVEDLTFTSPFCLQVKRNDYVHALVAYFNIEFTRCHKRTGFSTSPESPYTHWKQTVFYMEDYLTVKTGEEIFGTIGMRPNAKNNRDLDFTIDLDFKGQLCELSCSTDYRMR
# mABHD4 FP – ABHD4 (mouse) inhibition, primary FP screen; Q8VD66; purified mABHD4, FP-Rh probe fluorescence polarization; inhibition, % at 8.92 µM; actives 0.54% (n = 370,000); AID 720543;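 active = inhibition exceeding the mean over every tested compound plus 3 SD, cut at about 30% in these data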
#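 System: mouse ABHD4 enzyme, wild type / Medium: HEPES pH 7.0, NaCl, Pluronic buffer / Reagent: FP-Rh activity-based fluorescent probe / Control set: S159A mutant high control, sample median low control / Detection: fluorescence polarization with parallel and perpendicular emission, 525/598 nm / Schedule: 45 min + 60 min at 25 °C / Compound dosing: 8.92 µM, single dose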
# PRMT1 inh conf – confirmation of human PRMT1 inhibitors | shares compounds with PRMT1 FP inh | recombinant His-PRMT1, activity-based probe fluorescence polarization | inhibition, % at 2.79 µM | actives 42% (n = 3,300);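 active = mean inhibition across replicates above the hit cutoff derived for the earlier primary screen, cut at about 22% in these data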
# A number is an active result; – = inactive; · = no result shown. Most compounds without a hit are left out; they make up all but 3.3% or so of the library.
SMILES,HTRA1 inhibitor,rCAG binder,SIAE inh,PRMT1 FP inh,mABHD4 FP,PRMT1 inh conf
CCC(=O)Nc1nnc(S(=O)(=O)N(C)Cc2ccco2)s1,–,–,–,–,–,·
O=C(NC1CCCCN(Cc2cccc(Cl)c2)C1=O)c1c(F)cccc1F (stereo not drawn),·,–,–,–,–,·
CC(=O)Nc1ccc(SCC(=O)c2cc(C)n(C)c2C)cc1,–,–,–,36.1,–,–
N#CSCC(=O)c1cccc2ccccc12,–,–,–,59.9,–,46.7
CN(c1ccc(NC(=O)CCc2cn(Cc3ccc(Br)cc3)c3ccccc23)cc1)c1ccccn1,·,–,–,–,–,·
Cc1ccc(CNC(=O)CSc2c3c(nc4cc(Cl)ccc24)CCCC3)o1,–,–,–,60,–,–
NC(=O)C1CCN(C2CC(=O)N(Cc3ccc(N4CCCC4=O)cc3)C2=O)CC1 (stereo not drawn),–,–,–,58,–,–
CCOC(=O)CSc1nnc(NCC(=O)OC(C)C)c(=O)[nH]1,–,–,–,54.0,–,67.0
COC(=O)N1CCCC1c1cccc2[nH]cc(C)c12 (stereo not drawn),·,–,–,–,–,·
COc1ccccc1N=C1SC(C(=O)Nc2cccc(Cl)c2Cl)C(N)=C1C(N)=O (stereo not drawn),–,–,–,–,–,·
Fc1ccc(NC(=S)N2CCSC2c2cccs2)cc1 (stereo not drawn),–,–,–,53,–,–
CC(C)C1CC(N(C)C)=CC(=S)N1 (stereo not drawn),·,–,–,35.2,–,–
COc1ccc(S(=O)(=O)NCC(=O)N2CCN(c3ccccn3)CC2)c(OC)c1,·,–,–,–,–,·
CC(C)(C)c1ccc(OCc2ccc(C(=O)NN)o2)cc1,–,–,–,–,–,·
C=C(C)c1cccc(C(C)(C)NC(=O)Nc2ccc(OC)nc2)c1,–,–,–,25.0,–,–
COC(=O)c1cc2c(c3c4cc(C)ccc4n(S(=O)(=O)c4cccc(C)c4)c13)C(=O)N(Cc1ccccc1OC)C2,·,–,–,–,–,·
O=C(CSc1nccc(=O)[nH]1)Nc1cccc(S(=O)(=O)N2CCOCC2)c1,–,–,–,45.0,–,31.7
CCc1nnc(NC(=O)C2CCCCN2S(=O)(=O)c2ccccc2)s1 (stereo not drawn),–,–,–,–,–,·
O=C(CCNC(=O)c1ccco1)Nc1ccc(Cl)c(C(F)(F)F)c1,–,–,–,–,–,·
O=C1CC(N2CCC(O)(c3ccc(Cl)cc3)CC2)C(=O)N1 (stereo not drawn),–,–,–,54,–,–
Cc1cc(N2CCN(C(=O)Oc3ccc(-c4ccccc4)cn3)CC2)c2ccccc2n1,·,–,–,–,–,·
CC1CCN(C2=NC(=O)/C(=C/c3cn(-c4ccccc4)nc3-c3cccc(S(=O)(=O)N(C)C)c3)S2)CC1,–,–,–,–,–,·
CN(C)c1ccc(NC(=S)NC(=O)/C=C/c2ccco2)cc1,–,–,–,27.3,–,–
CC(=O)Nc1ccc(SCC(=O)NC(=O)c2ccc(S(=O)(=O)N(C)C)cc2)cc1,–,–,–,50.2,–,42.6
Cc1cc(NS(=O)(=O)c2ccc(NC(=O)COc3ccccc3[N+](=O)[O-])cc2)no1,–,–,–,–,–,·
SMILES,HTRA1 inhibitor,rCAG binder,SIAE inh,PRMT1 FP inh,mABHD4 FP,PRMT1 inh conf
Cc1cc(CN2CCN(c3ncc(Cc4ccccc4)cn3)CC2)cc(C)c1O,·,–,–,–,–,·
S=c1[nH]nc(COc2ccccc2)n1/N=C/c1ccc(Cl)cc1Cl,–,–,–,–,–,·
CCOC(=O)c1cccc(NC(=O)CN(C)S(=O)(=O)c2cc3ccccc3s2)c1,·,–,–,–,–,·
CC(=O)NC1=C(NC2CCS(=O)(=O)C2)C(=O)c2ccccc2C1=O (stereo not drawn),–,–,–,44,–,67
COc1cccc(C(=O)N[C@H](C(=O)N2CCC[C@H]2C(=O)NCCc2ccccc2Cl)C(C)C)c1,·,–,–,–,–,·
O=S(=O)(c1ccc(F)cc1)N1CCCc2nc(-c3ccc(F)cc3)ccc21,·,–,–,–,–,·
O=C1CC(N2CCC(O)CC2)C(=O)N1c1ccc(Br)cc1 (stereo not drawn),–,–,–,57,–,–
NS(=O)(=O)c1cccc(NC(=O)COC(=O)Cc2ccc(Cl)cc2)c1,–,–,–,–,–,·
CCCN1CC(=O)N2[C@H](C[C@@]3(n4ccc5ccccc54)c4ccccc4N(S(=O)(=O)c4ccccc4)[C@@H]23)C1=O,·,–,–,–,–,·
N#Cc1c2c(c(-c3ccco3)[nH]c1=O)CCCC2,–,–,–,46.2,–,–
Cc1[nH]c(=S)c(C#N)c2c1CCCC2,–,–,–,40,–,–
COc1ccc(C(NC(=O)C(C)C)c2ccc3cccnc3c2O)cc1 (stereo not drawn),–,–,–,–,–,·
Cc1ccc(CN(Cc2cc3cc4c(cc3[nH]c2=O)OCCO4)Cc2nnnn2Cc2ccco2)cc1,–,–,–,43.2,–,–
CC(=O)NC1C(=O)N=C(SCC(=O)Nc2cccc(Cl)c2)NC1=O (stereo not drawn),–,–,–,38.7,–,–
Cc1cc(C)cc(-n2nnn(C3C/C(=N/NC(N)=S)C4OCC3O4)c2=S)c1 (stereo not drawn),–,–,–,25.6,–,–
CCOc1cc2c3c(c1)C1(Nc4ccccc4S1)C(=O)N3C(C)(C)CC2C (stereo not drawn),–,–,–,78,–,–
CCCCC(=O)NC(=S)Nc1cc(C(=O)O)ccc1OC,–,–,–,–,–,·
CCOC(=O)C1CCCN(C2CC(=O)N(c3ccc(NC(C)=O)cc3)C2=O)C1 (stereo not drawn),–,–,–,37,–,–
COC(=O)[C@]12C[C@H](CC(=O)NCC3CCCCC3)C(=O)N(Cc3ccc(Cl)cc3Cl)C1=C[C@H](C1CCCC1)O[C@@H]2C,·,–,–,–,–,·
O=[N+]([O-])c1cc(-c2csc(NC(CO)c3nc4ccccc4n3CCOCCO)n2)ccc1Cl (stereo not drawn),–,–,–,37,–,–
O=C(CSS(=O)(=O)O)N1CCN(C(=O)c2ccoc2)CC1,–,–,–,45,–,29
COc1cc(OC)cc(C(=O)NC(=S)NNC(=O)Cc2cccs2)c1,–,–,–,28,–,–
O=[N+]([O-])c1ccc(O)c(/C=N/n2cnc3ccccc32)c1,–,–,–,–,–,·
NS(=O)(=O)c1ccc(N=C2C(=O)Nc3ccccc32)cc1,–,–,–,–,–,·
CCOC(=O)c1c(C)oc2c1c(C(c1ccncc1)N1CCOCC1)c(O)c1ccccc12 (stereo not drawn),·,–,–,–,–,·
O=C(CC(Sc1ccc(Br)cc1)C(=O)O)c1ccc(F)cc1 (stereo not drawn),–,–,–,79.7,–,87.5
CN(C)Cc1cn(-c2cccc(-c3noc4c3C(=O)N(CC(=O)N3CCOCC3)CC4)c2)nn1,·,–,–,–,–,·
CCC(C)(C)n1nnnc1C(C(C)C)N(Cc1ccco1)Cc1cc2cc3c(cc2[nH]c1=O)OCO3 (stereo not drawn),–,–,–,41.1,–,–
O=C(C1CCN(C2CC(=O)N(c3ccc(Cl)cc3)C2=O)CC1)N1CCOCC1 (stereo not drawn),–,–,–,27,–,–
